# Experiments:
# [1] = fatty acid oxidation in liver tissue; assay type: in vivo, mouse; details: DIO mice, G49, 72 h
# How it was run: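 Frozen liver (30 mg) was homogenised in cold STE buffer (25 mM Tris-HCl, sucrose, 1 mM EDTA, pH 7.4), sonicated 10 s and spun at 420 × g for 10 min at 4 °C. The supernatant was used for the oxidation reaction. Radioactive acid-soluble metabolites were counted by scintillation and expressed as nmol/g liver/h.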
# [2] = test system: brown adipocytes; assay: brown adipocytes treated with serum of G49-treated mice; assay type: cell-based, mouse; details: serum from mice receiving G49 for 72 h
# How it was run: (§1)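 Brown preadipocytes were immortalised by retroviral SV40 Large T (20% FBS, 8 μg/mL polybrene, 48 h) at 70–80% confluence. Differentiation began with 2 days in induction medium (0.5 μM dexamethasone, 0.5 mM IBMX, indomethacin, 1 μM rosiglitazone).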
# [3] = plasma insulin; assay type: in vivo, mouse; details: DIO mice
# How it was run: (§2)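 Plasma ALT was read with Reflotron strips and plasma TGs by colorimetric assay. Serum FGF21 and plasma adiponectin and insulin were measured by ELISA.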
# [4] = liver histology; assay type: in vivo, mouse; details: DIO mice
# [5] = test system: pancreatic islets from DIO mice; assay: ex vivo glucose-stimulated insulin secretion; assay type: cell-based, mouse; details: 500 nM G49, 1 or 24 h
# How it was run: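 Islets were plated at 100 per 3 mL and treated the next day with 500 nM test compound for 1 or 24 h. After 1 h preincubation in KRB (2.8 mM glucose, 0.25% BSA, pH 7.4, 37 °C), batches of 3 islets were stimulated 1 h with 2.8 or 16.7 mM glucose. Insulin was measured by ELISA and normalised per islet; n = 4 mice.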
# [6] = plasma ALT; assay type: in vivo, mouse; details: DIO mice
# How it was run: as §2
# [7] = MRI body composition, total/visceral fat, lean mass; assay type: in vivo, mouse
# [8] = test system: primary mouse hepatocytes; assay: FGF21 release and gene expression in primary hepatocytes; assay type: cell-based; details: 500 nM G49, 16 h
# How it was run: (§3)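 Primary hepatocytes came from non-fasted male C57BL/6J mice fed HFD for 12 weeks, with or without in vivo treatment, by two-step collagenase perfusion. Cells were spun at 60 × g, purified on isotonic Percoll (1:1) at 230 × g and seeded on collagen. They were cultured 24 h at 37 °C, 5% CO2 before exposure to the test compound.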
# [9] = test system: eWAT, iWAT, BAT; assay: PKA Thr197 and HSL Ser660 phosphorylation; assay type: in vivo, mouse; details: DIO mice, G49
# How it was run: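 Tissue lysates were cleared twice at 98,560 × g for 40 min at 4 °C; protein was measured by BCA. After transfer, loading was checked with Ponceau. Membranes were blocked with 6% skimmed milk in TBS-0.05% Tween-20 for 2 h at RT, then incubated with primary antibodies overnight at 4 °C.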
# [10] = energy expenditure; assay type: in vivo, mouse; details: DIO mice, G49, day 3, light and dark phases
# How it was run: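 Mice entered metabolic cages 2 days before the first s.c. dose, which was given every 2 days. Indirect calorimetry parameters were then recorded for the following 3 days.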
# [11] = plasma FFAs; assay type: in vivo, mouse; details: for plasma FFA elevation: DIO mice
# [12] = test system: brown adipocytes; assay: thermogenic gene expression and UCP1 in brown adipocytes; assay type: cell-based, mouse; details: G49, brown adipocytes
# How it was run: as §1
# [13] = body weight, HFD-fed; assay type: in vivo, mouse
# [14] = blood glucose; assay type: in vivo, mouse
# How it was run: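 DIO mice were fed 60%-fat HFD from 8 weeks of age, for 12 weeks (males) or 24 weeks (females); one male cohort was housed at 30 °C. The test compound was given s.c. every 2 days in 50 mM sodium phosphate/300 mM mannitol pH 6.9. Glucose and ketone bodies were read in tail-vein blood.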
# [15] = intrahepatic triglyceride content; assay type: in vivo, mouse; details: DIO mice
# [16] = liver-to-body weight ratio; assay type: in vivo, mouse; details: DIO mice, G49, 6 h
# [17] = test system: primary mouse hepatocytes; assay: insulin-induced AKT Ser473 phosphorylation in hepatocytes; assay type: cell-based; details: pre-treatment with G49
# How it was run: as §3
# [18] = eWAT and iWAT weight; assay type: in vivo, mouse
# [19] = TUNEL analysis of eWAT; assay type: in vivo, mouse; details: 6 h post-G49
# How it was run: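 Paraffin-embedded eWAT sections were stained with a fluorimetric DeadEnd TUNEL kit, mounted in fluorescent medium and imaged by confocal microscopy.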
# [20] = cumulative food intake; assay type: in vivo, mouse; details: DIO mice, H + G49, 72 h, versus vehicle
# [21] = gene expression in mouse tissues/SVF; assay type: in vivo
# [22] = test system: brown adipocytes; assay: OCR in differentiated brown adipocytes; assay type: cell-based, mouse; details: G49, 16 h
# How it was run: as §1
sequence,measurement,setting,value
HSQGTFTSDYSKYLEEEAVRLFIC (40 kDa PEG) WLMNT-amide acetate salt [G49],hepatic fatty acid oxidation,[1],concomitant increase in hepatic Cpt1a and Ppara mRNAs (Fig. 3J) and fatty acid oxidation (FAO)
same,Ucp1 mRNA and UCP1 protein,[2],increased Ucp1 mRNA and UCP1 protein levels
same,plasma insulin,"[3]; G49 + ATGLi, 6 h",plasma insulin was partly reduced
same,peak in insulin secretion,"[3]; G49 + Ex9-39, 6 h",Ex9-39 totally abolished this increase
same,peak in insulin secretion,"[3]; G49 + GCGRant, 6 h",partially blocked by the GCGRant
same,"plasma insulin, early","[3]; G49, 6 h",a rise in plasma insulin
same,hepatic lipid overload,"[4]; G49 + ATGLi, 6 h",absent in mice co-treated with ATGLi
same,"lipid accumulation, liver sections","[4]; G49, 6 h",an increase in lipid accumulation
same,insulin secretion,[5],also observed by ex vivo treatment of pancreatic islets from DIO mice with G49
same,ALT elevation,"[6]; G49 + GCGRant, 6 h",hepatic lipid overload and ALT elevation were not observed
same,ALT activity,"[6]; G49, 6 h","an increase in lipid accumulation analyzed by H&E and oil-red O staining of liver sections, liver-to-body weight ratio, and alanine aminotransferase (ALT) activity"
same,visceral fat,"[7]; Adipoq−/− mice, G49, 1 week, vs Adipoq+/+",lower reduction in visceral fat
same,total and visceral adiposity,"[7]; DIO mice, G49 + GCGRant, 6 h",abolished the acute effects of G49 in reducing total and visceral adiposity at 6 h post-injection
same,"adiposity, fat mass, eWAT and iWAT weight","[7]; DIO mice, G49 with antagonists, alone or in combination, day 7","its administration with antagonists, either alone or in combination, totally blocked this effect"
same,FGF21 release and Sir2 expression,[8],increased FGF21 levels released to the culture medium and Sir2 expression
same,PKA/HSL phosphorylation (lipolytic molecular signature),[9]; BAT,not in brown adipose tissue (BAT)
same,PKA/HSL phosphorylation (lipolytic molecular signature),[9]; iWAT,also found in iWAT
same,energy expenditure,[10],a significant increase in EE
same,plasma FFA elevation,"[11]; G49 + Ex9-39, 6 h",retained its effect in elevating FFAs in the presence of Ex9-39
same,plasma FFA elevation,"[11]; G49 + GCGRant, 6 h",abolished the acute effects of G49 in reducing total and visceral adiposity at 6 h post-injection and FFA elevation
same,plasma FFAs,"[11]; UCP1−/− mice, G49, 6 h",showed elevations in FFAs (at 6 h)
same,plasma FFAs,"[11]; irradiated DIO mice, G49, 6 h",the elevation of FFAs was preserved
same,plasma FFAs,"[11]; lean Gcgr−/− mice, single injection of G49, 1–6 h",did not elevate plasma FFAs at 1–6 h in Gcgr^−/− mice
same,lipolysis at 6 h and 1 h,"[11]; lean or DIO mice, G49","increased lipolysis at 6 h, but not at 1 h post-injection"
same,thermogenic gene expression and UCP1 protein,[12],"up-regulated lipolysis, thermogenic gene expression (Ucp1, Ppargc1a, Sir2) and UCP1 protein levels in BA"
same,body weight,"[13]; Adipoq−/− DIO mice, G49, 3–7 days",body weight stabilized in the period of 3–7 days in Adipoq^−/− mice
same,body weight,"[13]; DIO female mice, G49, 1 week",Body weight loss in the absence of a reduction in cumulative food intake
same,body weight,"[13]; DIO mice, G49 + Ex9-39 + GCGRant",failed to decrease body weight in the presence of both antagonists
same,body weight loss,"[13]; DIO mice, G49 without ATGLi, 72 h",11.8 ± 0.51%
same,body weight loss,"[13]; DIO mice, G49 without antagonist, day 7 (antagonist experiment)",23.2 ± 1.45%
same,body weight,"[13]; FGF21Alb-KO mice, HFD, G49, 3–7 days",body weight stabilized in G49-treated FGF21^Alb-KO mice in the period of 3–7 days
same,body weight,"[13]; UCP1−/− mice, HFD, G49, beyond 72 h",did not lose weight beyond this time-point
same,effect in lean mice,"[13]; lean mice, G49","mild and changes were found only in the short-term body weight loss, the early lipolytic response and the reduction of eWAT"
same,body weight loss,"[13]; male DIO mice, G49 20 nmol/kg, 1 week",6.9 ± 0.89%
same,body weight loss,"[13]; male mice, normal cycle, G49, 1 week",16.1 ± 0.72%
same,body weight loss,"[13]; male mice, reversed light/dark cycle, G49, 1 week",20.1 ± 0.49%
same,blood glucose and adiposity,"[14]; female DIO mice, G49, 1 week",efficacy of G49 in reducing blood glucose and adiposity was also found in female mice
same,blood glucose and adiposity,"[14]; male DIO mice at thermoneutrality (30 °C), G49",in male mice housed at thermoneutrality
same,hepatic lipid overload,"[15]; G49 + GCGRant, 6 h",hepatic lipid overload and ALT elevation were not observed
same,liver triglycerides,"[15]; G49, time course","elevated at 3–12 h post-injection, peaking at 6 h"
same,liver-to-body weight ratio,[16],"an increase in lipid accumulation analyzed by H&E and oil-red O staining of liver sections, liver-to-body weight ratio, and alanine aminotransferase (ALT) activity"
same,insulin-induced AKT Ser473 phosphorylation,[17],increased insulin sensitivity manifested by elevations in insulin-induced AKTSer473 phosphorylation
same,"fat depots (eWAT, iWAT)","[18]; DIO mice, G49 + ATGLi, 72 h",without reduction in fat depots
same,eWAT and iWAT depots,"[18]; FGF21Alb-KO mice, G49, 1 week",a partial reduction of eWAT and iWAT depots
same,TUNEL positive cells,[19],presence of TUNEL positive cells
same,inhibition of cumulative food intake,[20],28.30 ± 2.61%
same,hepatic Cpt1a and Ppara mRNAs,"[21]; DIO mice, G49",concomitant increase in hepatic Cpt1a and Ppara mRNAs
same,hepatic Srebf1 and Fasn mRNA,"[21]; DIO mice, G49 + ATGLi, 6 h",Srebf1 and Fasn mRNAs were reduced
same,liver Fgf21 mRNA upregulation,"[21]; DIO mice, G49 + ATGLi, 72 h",G49-mediated Fgf21 mRNA upregulation in the liver was also abolished
same,hepatic Fasn and Srebf1 mRNA,"[21]; DIO mice, G49 + GCGRant, 6 h",reduced by the presence of GCGRant
same,thermogenic-related genes in BAT,"[21]; DIO mice, G49, 1 week","increase in thermogenic-related genes (Cpt1b, Dio2, CoxIVi1, Ucp1, Th, Fgf21)"
same,Th mRNA in BAT,"[21]; DIO mice, G49 with blockade of GCGR",maintained G49-mediated increase in Th mRNA levels
same,Fgf21 mRNA in BAT,"[21]; FGF21Alb-KO mice, G49, 72 h",Fgf21 mRNA upregulation was not observed in BAT
same,Fgf21 mRNA in eWAT and iWAT,"[21]; FGF21Alb-KO mice, G49, 72 h",Fgf21 mRNA levels were upregulated in eWAT and iWAT
same,Th and cytokine mRNA in SVF,"[21]; SVF of eWAT, G49, 6 h and 24 h","an increase of Th mRNA at 6 h and a peak of Il14, Il10, and Il13 that declined at 24 h post-G49 treatment"
same,angiogenesis and beiging-related genes,"[21]; eWAT, G49, 1 week","Increases in angiogenesis (Vegf) and beiging-related genes (Cidea, Prdm16, CoxIVi1, Ucp1, Th, Cpt1a)"
same,M2 markers and Th mRNA,"[21]; eWAT, G49, 6 h","upregulated mRNA levels of M2 markers (Arg1, Il10, Tgfb) as well as Th"
same,"Acta2, Tgfb, Mmp9 mRNA","[21]; eWAT, G49, 6 h and day 7","transient increase in Acta2, Tgfb, and Mmp9 mRNA levels that declined at day 7"
same,Srebf1 and Fasn mRNA,"[21]; liver, DIO mice, G49, 6 h",both were elevated at 6 h post-G49 treatment
same,mitochondrial respiration,[22],an increase in mitochondrial respiration
